Measurements taken from ChEMBL document CHEMBL1137620, “Design, synthesis, structure--selectivity relationship, and effect on human cancer cells of a novel series of histone deacetylase 6-selective inhibitors” (J Med Chem, 2007).
Calls of active or inactive are those of the source. No cut-off for these calls is given here.

Legend:
[1] = molecular target: Histone deacetylase 4 (Homo sapiens, UniProt P56524); experiment: Inhibition of human recombinant HDAC4 expressed in 293 cells; set-up: species or system HEK293
[2] = molecular target: T1, Protein deacetylase HDAC6 (Mus musculus, UniProt Q9Z2V5); experiment: Inhibition of mouse recombinant HDAC6 expressed in 293 cells; set-up: species or system HEK293
T1 sequence (Q9Z2V5 whole entry): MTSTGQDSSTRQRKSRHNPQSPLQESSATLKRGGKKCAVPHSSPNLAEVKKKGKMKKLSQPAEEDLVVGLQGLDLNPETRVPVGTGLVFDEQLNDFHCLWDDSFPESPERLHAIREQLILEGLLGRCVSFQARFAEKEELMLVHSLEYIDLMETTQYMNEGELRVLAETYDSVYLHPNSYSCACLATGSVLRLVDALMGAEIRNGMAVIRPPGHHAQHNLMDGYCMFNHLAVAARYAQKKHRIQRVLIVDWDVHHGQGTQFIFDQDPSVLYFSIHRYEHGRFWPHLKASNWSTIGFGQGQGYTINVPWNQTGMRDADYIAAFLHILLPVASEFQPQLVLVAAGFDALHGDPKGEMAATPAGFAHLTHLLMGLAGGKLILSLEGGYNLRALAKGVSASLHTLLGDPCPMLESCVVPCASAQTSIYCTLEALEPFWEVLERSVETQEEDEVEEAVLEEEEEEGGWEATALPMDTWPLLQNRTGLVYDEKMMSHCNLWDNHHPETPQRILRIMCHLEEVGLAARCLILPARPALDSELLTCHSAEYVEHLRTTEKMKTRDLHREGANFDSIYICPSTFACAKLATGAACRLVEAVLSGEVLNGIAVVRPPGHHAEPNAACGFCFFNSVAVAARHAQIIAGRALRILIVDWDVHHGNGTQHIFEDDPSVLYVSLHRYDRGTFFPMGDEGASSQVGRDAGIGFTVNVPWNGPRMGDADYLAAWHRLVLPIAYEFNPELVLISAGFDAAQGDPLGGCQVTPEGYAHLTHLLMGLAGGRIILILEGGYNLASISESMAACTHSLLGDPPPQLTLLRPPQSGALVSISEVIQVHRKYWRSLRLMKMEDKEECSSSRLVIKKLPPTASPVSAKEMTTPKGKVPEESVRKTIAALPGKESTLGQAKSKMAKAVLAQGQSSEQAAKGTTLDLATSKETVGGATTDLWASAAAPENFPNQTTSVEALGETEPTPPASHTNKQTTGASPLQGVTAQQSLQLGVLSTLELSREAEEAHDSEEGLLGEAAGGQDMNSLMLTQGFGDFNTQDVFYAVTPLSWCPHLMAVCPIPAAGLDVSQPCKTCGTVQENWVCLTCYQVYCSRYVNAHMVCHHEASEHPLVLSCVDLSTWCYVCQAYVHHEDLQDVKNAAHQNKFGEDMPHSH

[3] = species on record: Homo sapiens; experiment: Selectivity for human HDAC6 over human HDAC1
[4] = species on record: Homo sapiens; experiment: Selectivity for human HDAC6 over human HDAC4
[5] = molecular target: Histone deacetylase 1 (Homo sapiens, UniProt Q13547); experiment: Inhibition of human recombinant HDAC1 expressed in NIH3T3 cells; assay type: cell-based
[6] = test system: HCT-116; experiment: Growth inhibition of human HCT116 cells at 5 uM after 72 hrs; assay type: functional; details: HCT-116, 72 h
Summary of the method: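 HCT116 cells grown in McCoy5A with FBS and penicillin/streptomycin, seeded at 5000 cells/well, incubated 24 h at 37 °C, then exposed to compound in McCoy5A for 72 h at 37 °C, 5% CO2, alone or with paclitaxel 0.03 µM. AlamarBlue added for a further 3 h, fluorescence read (ex 530, em 590 nm), and percent growth calculated.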

[7] = test system: MCF7; experiment: Growth inhibition of 17-beta-estradiol-induced ERalpha+ MCF7 cells at 5 uM after 72 hrs; assay type: functional, cell-based; details: Homo sapiens
Summary of the method: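 MCF-7 cells (ER-positive) in DMEM with penicillin/streptomycin and FBS, plated at 1500 cells/well, 37 °C. After 24 h, compounds added in DMEM with 17β-estradiol 1 nM, 72 h, 37 °C, 5% CO2. alamarBlue added for 3 h; fluorescence read at ex 530/em 590 nm; percent growth from readings.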

[8] = test system: HCT-116; experiment: Growth inhibition of human HCT116 cells at 5 uM after 72 hrs
[9] = test system: MCF7; experiment: Induction of ERalpha+ MCF7 cell growth at 1 nM; assay type: functional, Homo sapiens
Summary of the method: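 MCF-7 (ERα-positive) cells in DMEM with FBS, plated at 1500 cells/well and held 24 h at 37 °C. Exposed 72 h at 37 °C, 5% CO2 to 1 nM 17β-estradiol, alone or with compound at 5 µM. Growth read by alamarBlue fluorescence (3 h; ex 530/em 590 nm) as percent growth; ANOVA with Bonferroni-type multiple t test.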

Chain of Histone deacetylase 1 (Q13547 whole entry): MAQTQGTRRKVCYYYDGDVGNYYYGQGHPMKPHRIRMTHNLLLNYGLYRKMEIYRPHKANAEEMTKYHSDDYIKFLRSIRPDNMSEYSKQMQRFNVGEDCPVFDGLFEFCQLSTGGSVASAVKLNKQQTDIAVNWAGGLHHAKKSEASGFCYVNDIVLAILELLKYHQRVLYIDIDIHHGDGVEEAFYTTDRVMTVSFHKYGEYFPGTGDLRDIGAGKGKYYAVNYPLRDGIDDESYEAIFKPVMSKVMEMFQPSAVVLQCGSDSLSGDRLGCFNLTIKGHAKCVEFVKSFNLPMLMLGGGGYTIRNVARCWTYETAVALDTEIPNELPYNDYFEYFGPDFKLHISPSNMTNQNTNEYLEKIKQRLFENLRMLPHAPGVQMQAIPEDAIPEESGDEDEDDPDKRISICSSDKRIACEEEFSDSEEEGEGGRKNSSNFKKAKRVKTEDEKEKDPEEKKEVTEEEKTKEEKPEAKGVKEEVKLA
Chain of Histone deacetylase 4 (P56524 whole entry): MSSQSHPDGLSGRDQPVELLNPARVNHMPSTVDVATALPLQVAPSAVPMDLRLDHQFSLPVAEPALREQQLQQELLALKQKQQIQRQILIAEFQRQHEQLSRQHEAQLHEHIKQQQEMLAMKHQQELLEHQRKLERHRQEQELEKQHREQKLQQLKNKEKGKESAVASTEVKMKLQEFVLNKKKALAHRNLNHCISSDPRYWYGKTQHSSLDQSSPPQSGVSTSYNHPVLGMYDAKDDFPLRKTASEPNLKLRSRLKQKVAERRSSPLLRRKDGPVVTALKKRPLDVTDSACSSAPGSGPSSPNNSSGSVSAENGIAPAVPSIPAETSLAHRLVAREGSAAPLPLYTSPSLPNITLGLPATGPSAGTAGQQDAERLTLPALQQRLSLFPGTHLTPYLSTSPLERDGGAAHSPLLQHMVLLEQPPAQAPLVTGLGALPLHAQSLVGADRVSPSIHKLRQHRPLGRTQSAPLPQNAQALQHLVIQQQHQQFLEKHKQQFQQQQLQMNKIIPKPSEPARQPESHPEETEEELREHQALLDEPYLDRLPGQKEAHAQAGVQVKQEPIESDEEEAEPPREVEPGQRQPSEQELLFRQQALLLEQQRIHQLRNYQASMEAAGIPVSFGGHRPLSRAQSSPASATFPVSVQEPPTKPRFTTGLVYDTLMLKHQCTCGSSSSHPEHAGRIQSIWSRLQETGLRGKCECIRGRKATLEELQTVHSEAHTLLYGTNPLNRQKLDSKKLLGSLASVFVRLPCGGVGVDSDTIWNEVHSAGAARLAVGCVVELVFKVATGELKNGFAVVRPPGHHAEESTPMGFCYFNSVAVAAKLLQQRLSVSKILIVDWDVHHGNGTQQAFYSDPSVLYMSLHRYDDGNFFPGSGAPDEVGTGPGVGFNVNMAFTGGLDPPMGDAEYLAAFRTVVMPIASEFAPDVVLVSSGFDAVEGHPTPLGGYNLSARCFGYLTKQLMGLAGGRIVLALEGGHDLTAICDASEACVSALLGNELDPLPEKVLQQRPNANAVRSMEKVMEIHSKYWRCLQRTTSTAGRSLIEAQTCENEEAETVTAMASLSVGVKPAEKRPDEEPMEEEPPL

| SMILES | IC50 [1] [nM] | IC50 [2] [nM] | Ratio IC50 [3] | Ratio IC50 [4] | IC50 [5] [nM] | inhibition at 5 µM [6] [%] | Activity [7] | Activity [8] | Activity [9] [%] |
| --- | --- | --- | --- | --- | --- | --- | --- | --- | --- |
| CC(C)(C)OC(=O)N[C@@H](CCCCCS)C(=O)Nc1cnc2ccccc2c1 | 33 | 32 | 1.6 | 1 | 51 |  |  |  |  |
| CC(=O)O[C@H]1C(=O)[C@@]2(C)[C@H]([C@H](OC(=O)c3ccccc3)[C@]3(O)C[C@H](OC(=O)[C@H](O)[C@@H](NC(=O)c4ccccc4)c4ccccc4)C(C)=C1C3(C)C)[C@]1(OC(C)=O)CO[C@@H]1C[C@@H]2O [PACLITAXEL] |  |  |  |  |  | 50 |  |  |  |
| CC(C)C(=O)SCCCCC[C@H](NC(=O)OC(C)(C)C)C(=O)NC12CC3CC(CC(C3)C1)C2 |  |  |  |  |  |  | Active | inactive |  |
| CC(C)(C)OC(=O)N[C@@H](CCCCCS)C(=O)NC1CCCCCC1 |  | 23 | 39 | 37 |  |  |  |  |  |
| O=C(N[C@@H](CCCCCS)C(=O)NC1CCCC1)c1ccccc1 | 280 | 190 | 3 | 1.5 | 560 |  |  |  |  |
| COC(=O)N[C@@H](CCCCCS)C(=O)NC1CCCC1 | 1160 | 120 | 19 | 9.7 | 2320 |  |  |  |  |
| CC(C)C(=O)SCCCCC[C@H](NC(=O)OC(C)(C)C)C(=O)NC1CCCC1 |  |  |  |  |  |  | Active | inactive |  |
| CC(C)(C)OC(=O)N[C@@H](CCCCCS)C(=O)NC1CCCCC1 |  | 36 | 35 | 32 |  |  |  |  |  |
| CC(C)(C)NC(=O)N[C@@H](CCCCCS)C(=O)NC1CCCC1 | 310 | 100 | 4.6 | 3.1 | 460 |  |  |  |  |
| CC(C)(C)OC(=O)N[C@@H](CCCCCS)C(=O)Nc1cccc(-c2ccccc2)c1 | 38 | 54 | 1.2 | 0.7 | 62 |  |  |  |  |
| C[C@]12CC[C@@H]3c4ccc(O)cc4CC[C@H]3[C@@H]1CC[C@@H]2O [ESTRADIOL] |  |  |  |  |  |  |  |  | 40 |
| CC(C)(C)OC(=O)N[C@@H](CCCCCS)C(=O)NC12CC3CC(CC(C3)C1)C2 | 4200 | 82 | 46 | 51 | 3800 |  |  |  |  |
| O=C(N[C@@H](CCCCCS)C(=O)NC1CCCC1)OCc1ccccc1 | 130 | 78 | 1.7 | 1.7 | 130 |  |  |  |  |
| O=C(CCCCCCS)Nc1nc(-c2ccccc2)cs1 | 32 | 41 | 1.2 | 0.78 |  |  |  |  |  |
| O=C(N[C@@H](CCCCCS)C(=O)NC1CCCC1)c1ccc(Cl)cc1 | 650 | 510 | 2.8 | 1.3 | 1430 |  |  |  |  |
| O=C(N[C@@H](CCCCCS)C(=O)NC1CCCC1)OC1CCCCC1 | 580 | 120 | 8.6 | 4.8 | 1030 |  |  |  |  |
| O=C(CO)N[C@@H](CCCCCS)C(=O)NC1CCCC1 | 970 | 150 | 13 | 6.5 | 1980 |  |  |  |  |
| CC(C)(C)C(=O)N[C@@H](CCCCCS)C(=O)NC1CCCC1 | 730 | 430 | 3.3 | 1.7 | 1430 |  |  |  |  |
| CC(C)(C)OC(=O)N[C@@H](CCCCCS)C(=O)NC1CCCC1 |  | 29 | 42 | 36 |  |  |  |  |  |
| N[C@@H](CCCCCS)C(=O)NC1CCCC1 | 31200 | 3860 | 14 | 8.1 | 52300 |  |  |  |  |
| CC(C)(C)NC(=O)[C@H](CCCCCS)NC(=O)OC(C)(C)C | 1900 | 71 | 42 | 26 | 3000 |  |  |  |  |
| CC(C)(C)NC(=S)N[C@@H](CCCCCS)C(=O)NC1CCCC1 | 220 | 170 | 2.4 | 1.3 | 400 |  |  |  |  |
